The list is not random: actives were taken first. Their share in the collection is about 2.9%.
OX1R antag-1 = human HCRTR1 antagonism; AID 434989; O43613; 0.43% of 330,000 active; CHO/OX1R cells, Fluo-8 calcium fluorescence, orexin A; inhibition, % at 5 µM;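 active means inhibition above its plate's threshold, mean inhibition of all tested compounds on the plate plus 3 SD, cut at about 37% in these data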;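 further: 0% = orexin A challenge wells and 100% = SB-334867-A antagonist wells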
Target sequence (O43613 whole entry, looked up): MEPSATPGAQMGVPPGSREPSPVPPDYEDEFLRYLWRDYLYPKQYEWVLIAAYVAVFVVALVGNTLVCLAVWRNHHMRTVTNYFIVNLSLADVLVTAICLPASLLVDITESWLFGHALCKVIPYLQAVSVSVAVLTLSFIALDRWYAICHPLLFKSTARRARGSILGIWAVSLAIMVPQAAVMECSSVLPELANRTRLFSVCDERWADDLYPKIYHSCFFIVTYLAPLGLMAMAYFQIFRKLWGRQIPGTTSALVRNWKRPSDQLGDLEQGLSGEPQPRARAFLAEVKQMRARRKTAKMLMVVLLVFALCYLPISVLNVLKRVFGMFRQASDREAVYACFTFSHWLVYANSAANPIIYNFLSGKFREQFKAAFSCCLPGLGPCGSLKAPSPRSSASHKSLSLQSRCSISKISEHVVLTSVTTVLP
CHO parental Ca = counter-screen for OX1R antagonists: effect in parental CHO cells | parental CHO-K1, ATP-induced calcium, Fluo-8 fluorescence | inhibition, % at 5.6 µM | 0.63% of 330,000 active | AID 463079;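 active means inhibition above that plate's mean sample inhibition plus 3 SD, cut at about 26% in these data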;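 further: 0% = ATP-challenged DMSO wells and 100% = DMSO wells without ATP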
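material = parental CHO cells | also added = ATP as calcium-mobilizing challenge | dosing = single point at 5.6 µM | detection = intracellular calcium via Fluo-8 no-wash fluorescent dye | read-out = % inhibition | benchmarks = low control ATP plus DMSO, high control DMSO only | repeats = one well per compound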
M1 PAM parental = M1 PAM counterscreen hit in parental CHO-K1 cells | AID 602247 | ATP EC20, Fluo-8 calcium fluorescence; 0% at ATP EC20, 100% at ATP max | 0.02% of 360,000 active | activation, % at 3 µM;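 active means activation above the run cutoff, the mean activation of all test compounds plus 3 SD, cut at about 40% in these data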;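 further: peak over basal fluorescence ratio in a 140 s read after ATP addition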
OX1R antag-2 = OX1R (human) antagonism; O43613; OX1R-expressing cells, FRET antagonist read-out; inhibition, % at 6.6 µM; 1.8% of 330,000 active; in the data active means inhibition mostly above about 38%, no sharp cut-off; inactive means mostly below about 40%;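 further: 0% = agonist challenge alone and 100% = reference antagonist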
CHO-K1 Ca antag = M1 antagonist counterscreen hit in parental CHO-K1 cells; AID 602250; 0.6% of 360,000 active; ATP-induced calcium, Fluo-8 fluorescence; inhibition, % at 3 µM;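 active means inhibition above a per-plate cutoff, the plate's mean sample inhibition plus 3 SD, cut at about 24% in these data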;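 further: 0% = DMSO plus EC80 ATP and 100% = DMSO alone without ATP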
CHO-K1 Ca ag = nonselective activator or artifact in parental CHO-K1 cells | 0.48% of 360,000 active | Fluo-8 calcium fluorescence; scaled to maximal ATP response, vehicle zero | activation, % at 3 µM; in the data active means activation above about 15%;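 further: untransfected CHO-K1 host cells lacking M1 receptor as counterscreen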
* hit, by the source's call; . = no result shown.

SMILES	OX1R antag-1	CHO parental Ca	M1 PAM parental	OX1R antag-2	CHO-K1 Ca antag	CHO-K1 Ca ag
CC1Cc2cc(S(=O)(=O)N3CCC(C(=O)N4CCN(c5ccccc5F)CC4)CC3)ccc2N1C(=O)C1CC1 (stereo not drawn)	1	1	-30	2	29*	10
Oc1ccccc1-c1cc(C(F)(F)C(F)F)[nH]n1	13	-10	1	14	-11	9
CC(=O)Nc1ccc2c(c1)ncn2-c1ccccc1	9	-5	6	6	-6	0
O=c1[nH]c2c(Br)cnc([N+](=O)[O-])c2[nH]1	-10	-7	16	43*	-13	1
Cn1c(SCc2ccccc2Cl)nnc1-c1cnccn1	-11	-18	-6	1	24*	0
O=C(Nc1cc(S(=O)(=O)N2CCCCCC2)ccc1OCC(F)(F)F)c1cnccn1	-18	-23	7	1	-18	0
CCN1CCN(C(=O)c2cc3cc([N+](=O)[O-])ccc3oc2=O)CC1	-14	3	-2	47	-4	0
COc1ccc(C(=S)N2CCOCC2)cc1OC(=O)c1ccc(C)cc1	-29	-13	-4	19	-9	0
COC(=O)[C@@]1(Cc2ccc(F)cc2)[C@H]2c3cc(C(=O)N4CCCC4)n(CCN4CCNC4=O)c3C[C@H]2CN1C(=O)c1ccccc1	.	.	-4	.	-15	0
O=C(CSCC(=O)N1CCCc2ccccc21)Nc1nc(-c2ccccc2)cs1	-24	-1	13	33*	-6	2
O=C(Nc1ccc(N2CCOCC2)cc1)Nc1ccc2nc(-c3ccco3)c(-c3ccco3)nc2c1	-7	7	-14	51*	-1	0
CCOc1cc(/C=C2\CCCC(C(=O)C(F)(F)F)=C2O)ccc1O	-16	-6	14	4	-5	1
COc1cccc(NC(=O)COC(=O)c2c3c(nc4ccccc24)CCC(C)C3)c1 (stereo not drawn)	13	-4	10	36*	8	3
O=C(NCc1ccco1)c1ccc2nc3sc4c(c3c(=O)n2c1)CCCC4	-1	-22	.	87*	.	.
CCSc1nnc(SCC(=O)c2c(N)n(C)c(=O)n(C)c2=O)s1	.	.	-24	.	-2	1
Cc1cccc(OCC(=O)NCc2ccc(F)cc2)c1	-4	-5	-22	6	24*	0
COCCOC(=O)c1[nH]c2c(c1C)C(=O)CC(c1ccco1)C2 (stereo not drawn)	-4	-7	21	-1	-3	1
C/C(COc1ccccc1)=N\NC(=O)c1nnn(-c2nonc2N)c1CSc1ccccc1	-3	-2	11	60*	-19	1
CCCOc1ccc(Br)cc1CSC(=N)N	0	14	0	12	21	36*
CC(=O)c1c(C)[nH]c(C(=O)OCc2ccc([N+](=O)[O-])cc2)c1C	-28	-14	12	17	-13	10
CCOC(=O)N1CCC(NC(=O)C2CCCN(S(=O)(=O)c3cccnc3)C2)CC1 (stereo not drawn)	-12	3	-7	6	42*	0
N#Cc1ccc(NC(=O)Nc2cccc(C#N)c2)cc1	.	.	-21	.	31*	18*
O=C(Cc1cccc2ccccc12)NNC(=O)c1ccc(Br)o1	14	-14	3	51*	-10	1
O=C(CCC(=O)Nc1ccc(Cl)cc1Cl)N/N=C/c1ccc([N+](=O)[O-])o1	-17	-14	5	41	0	3
C/C(=N\NC(=O)c1nnn(-c2nonc2N)c1CN(C)c1ccccc1)c1ccc(O)cc1	22	-19	7	27	-8	1
CSCCC(=O)N1CCC(n2nccc2NC(=O)CCc2ccccc2)CC1	.	.	-18	.	2	1
COc1cccc(NC(=O)N(Cc2ccco2)C(C)c2cccs2)c1 (stereo not drawn)	-12	-14	-1	11	-7	0
Cc1ccccc1C1CCCN(C(=O)c2cc(COc3c(F)cccc3F)on2)C1 (stereo not drawn)	-16	43*	7	11	1	3

Screening data deposited in PubChem BioAssay by The Scripps Research Institute Molecular Screening Center.
